Results on 11 molecules are retold here after ChEMBL document CHEMBL1143149, “Synthesis, metal ion binding, and biological evaluation of new anticancer 2-(2'-hydroxyphenyl)benzoxazole analogs of UK-1” (Bioorg Med Chem, 2008).

Test [1] concerns MCF7. Description: Cytotoxicity against human MCF7 cells by Alamar blue assay. The test is classed as functional, cell-based. The method in brief: (§1)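 MCF-7 cells in improved MEM (Richter's) with L-glutamine, 10% FBS and 1% penicillin/streptomycin. 1-3×10^3 cells/well preincubated 24 h at 37 °C, 5% CO2. DMSO solutions added in duplicate at 0.001–50 μM final, then 72 h exposure. AlamarBlue added for 6 h; fluorescence read ex 530/em 590 nm. IC50 by sigmoidal fit of % growth against time-zero and vehicle.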
For orientation: Alamar Blue is a resazurin reagent that responds to reducing activity.

In test [2] the test system is A549. Description: Cytotoxicity against human A549 cells by Alamar blue assay. The test is classed as functional, cell-based. The method in brief: (§2)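 A549 cells in Ham's F-12 (Kaighn's) with 10% FBS and 1% penicillin/streptomycin. Seeded at 1-3×10^3 cells/well for 24 h at 37 °C, 5% CO2. Compound in DMSO added in duplicate at 0.001–50 μM final, then 72 h. Fresh medium plus AlamarBlue for 6 h; fluorescence ex 530/em 590 nm. % growth relative to time-zero and vehicle; IC50 from Hill-equation non-linear fit.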

Test [3] can be described thus: Enhancement of DNA binding affinity in presence of Cu2+/Ni2+.
Test [4] has as its system MCF7. In words: Cytotoxicity against human MCF7 cells after 24 hrs. To be noted: MCF7, 24 h. The test is classed as functional, cell-based.
Test [5] deals with MCF7. In words: Cytotoxicity against human MCF7 cells after 72 hrs. The class given is functional, cell-based. As to conditions: MCF7, 72 h. The method in brief:
as §1

The test system of test [6] is A549. Description: Cytotoxicity against human A549 cells after 24 hrs. To be noted: A549, 24 h. The class given is functional, cell-based.
The test system of test [7] is A549. In words: Cytotoxicity against human A549 cells after 72 hrs. The test is classed as functional, cell-based. As to conditions: A549, 72 h. The method, boiled down: as §2
Test [8] relates to MCF7. Description: Cytotoxicity against human MCF7 cells after 24 hrs in presence of CuCl2. The test is classed as functional, cell-based. As to conditions: MCF7, 24 h.
Test [9] deals with MCF7. Description: Cytotoxicity against human MCF7 cells after 72 hrs in presence of CuCl2. The test is classed as functional, cell-based. To be noted: MCF7, 72 h. The method, boiled down: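 MCF-7 cells in Richter's improved MEM with 10% FBS. Compound given with 10 μM CuCl2 for 72 h at 37 °C, 5% CO2, in duplicate. AlamarBlue for 6 h, fluorescence ex 530/em 590 nm. IC50 by non-linear Hill fit of % growth referenced to time-zero and vehicle wells.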

Test [10] deals with A549. Description: Cytotoxicity against human A549 cells after 24 hrs in presence of CuCl2. The test is classed as functional, cell-based. As to conditions: A549, 24 h.
Test [11] has as its system A549. Description: Cytotoxicity against human A549 cells after 72 hrs in presence of CuCl2. The class given is functional, cell-based. As to conditions: A549, 72 h. The method, boiled down: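 A549 cells in Ham's F-12 (Kaighn's) with 10% FBS and penicillin/streptomycin. Compound plus 10 μM CuCl2 for 72 h at 37 °C, 5% CO2, in duplicate. Viability by AlamarBlue fluorescence (ex 530/em 590 nm) after 6 h. IC50 from non-linear fit of % growth versus time-zero and vehicle controls.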

The source made the active and inactive calls. The calls are words filed in the database; no cut-off is given here.

As for `O=C(OCCOCCOCCOCCO)c1cccc2oc(-c3ccccc3O)nc12`, the figures for the IC50 with MCF7 [1] and with A549 [2] were 13 µM and 11 µM, respectively. Also, the result in [3] was Active.
On to `CO[C@@]12[C@H](COC(N)=O)C3=C(C(=O)C(C)=C(N)C3=O)N1C[C@@H]1N[C@@H]12` [MITOMYCIN], for which the IC50 – broadly, the concentration at which inhibition is half-maximal – is 5 µM in the test on MCF7 [4], 1.2 µM with MCF7 [5], 4.5 µM with A549 [6] and 0.24 µM in the test on A549 [7].
Regarding `O=C(NCCCCCCO)c1cccc2oc(-c3ccccc3O)nc12`, the IC50 in the test with MCF7 [1] was found to be 31 µM; in the test on A549 [2], 39 µM. Further, in test [3], the outcome was inactive.
Turning to `COC(=O)c1cccc2nc(-c3ccccc3O)oc12`, the IC50 turned out to be 7 µM in the test with MCF7 [1] and 35 µM in the test on A549 [2].
As for `CCCCNC(=O)c1cccc2oc(-c3ccccc3O)nc12`, the values for the IC50 in the test with MCF7 [1] and in the test with A549 [2] were 30 µM and 14 µM, respectively. For the same molecule, the result in test [3] was Active.
As for `COc1ccccc1-c1nc2c(C(=O)O)cccc2o1`, the IC50 in the test on MCF7 [1] and with A549 [2] was over 50 µM in each case.
Turning to `CNC(=O)c1cccc2oc(-c3ccccc3O)nc12`, the IC50 in the test with MCF7 [1] stood at 10 µM; in the test with A549 [2], 11 µM. Besides, in test [3], the outcome was Active.
On to `O=C(NCCOCCO)c1cccc2oc(-c3ccccc3O)nc12`, for which the concentration for half-maximal inhibition (IC50) in the test on MCF7 [1] is over 50 µM; in the test on A549 [2] it was 41 µM. For the same molecule, in [3], the outcome was inactive.
As to `COC(=O)c1cccc2oc(-c3ccccc3O)nc12`, the IC50 in the test with MCF7 [1] came to 4 µM; in the test on A549 [2], 12 µM. Also, in test [3], the result was Active.
As for `CCOC(=O)c1cccc2oc(-c3ccccc3O)nc12`, the IC50 amounted to 15 µM with MCF7 [1] and 40 µM with A549 [2]. Further, the result in test [3] was Active.
Consider `COC(=O)c1cccc2oc(-c3cccc4oc(-c5ccccc5O)nc34)nc12`, for which the IC50 was found to be 31 µM in the test with MCF7 [4]; 1.7 µM in the test on MCF7 [5]; 4.6 µM in the test on MCF7 [8]; 1.2 µM in the test with MCF7 [9]; 17 µM with A549 [6]; 1 µM in the test with A549 [7]. The IC50 in the test with A549 [10] amounted to 4.5 µM; in the test on A549 [11], 0.2 µM.
